Source: ChEMBL document CHEMBL3297708, “Lead optimization of a novel series of imidazo[1,2-a]pyridine amides leading to a clinical candidate (Q203) as a multi- and extensively-drug-resistant anti-tuberculosis agent” (J Med Chem, 2014)
Values after ≈ are worked out from the molar mass of the structure shown.

What was measured:
[1] = Half life in human liver microsomes; type: ADME
Method in brief: (§1)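 Metabolic stability measured by incubation in human or mouse liver microsomal preparations; half-life reported.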

[2] = Solubility of the compound in aqueous solution at pH 2.1; type: physicochemical
Cytochrome P450 2C9 = Cytochrome P450 2C9 (Homo sapiens, UniProt P11712); test: Inhibition of recombinant CYP2C9 (unknown origin) by LC/MS/MS analysis; type: ADME
Sequence of Cytochrome P450 2C9 (P11712 whole entry): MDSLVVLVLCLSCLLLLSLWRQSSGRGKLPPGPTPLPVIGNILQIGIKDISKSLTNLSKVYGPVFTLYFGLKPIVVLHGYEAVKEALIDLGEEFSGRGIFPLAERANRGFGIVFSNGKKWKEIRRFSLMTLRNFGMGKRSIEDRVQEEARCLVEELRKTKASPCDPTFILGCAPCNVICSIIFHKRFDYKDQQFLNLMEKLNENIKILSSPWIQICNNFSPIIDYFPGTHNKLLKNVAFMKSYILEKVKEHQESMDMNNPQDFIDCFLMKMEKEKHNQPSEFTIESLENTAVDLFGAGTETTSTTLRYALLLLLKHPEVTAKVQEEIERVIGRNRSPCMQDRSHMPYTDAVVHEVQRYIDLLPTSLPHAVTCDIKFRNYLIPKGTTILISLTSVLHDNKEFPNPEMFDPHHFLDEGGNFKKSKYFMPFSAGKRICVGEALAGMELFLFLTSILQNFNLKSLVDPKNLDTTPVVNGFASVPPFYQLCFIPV
Method in brief: (§2)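 Recombinant CYP enzymes (5 pmol/mL) with substrate, in 100 mM potassium phosphate pH 7.4, 3.3 mM MgCl2, with or without 1 mM NADPH; incubated 10 min (CYP1A2, CYP2C9), 20 min (CYP2C19, CYP2D6), or 3 min (CYP3A4); stopped with cold stop solution containing tolbutamide internal standard; metabolite measured by LC-MS/MS.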

Cytochrome P450 3A4 = Cytochrome P450 3A4 (Homo sapiens, UniProt P08684); test: Inhibition of recombinant CYP3A4 (unknown origin) by LC/MS/MS analysis; type: ADME; method in brief: as §2
Sequence of Cytochrome P450 3A4 (P08684 whole entry): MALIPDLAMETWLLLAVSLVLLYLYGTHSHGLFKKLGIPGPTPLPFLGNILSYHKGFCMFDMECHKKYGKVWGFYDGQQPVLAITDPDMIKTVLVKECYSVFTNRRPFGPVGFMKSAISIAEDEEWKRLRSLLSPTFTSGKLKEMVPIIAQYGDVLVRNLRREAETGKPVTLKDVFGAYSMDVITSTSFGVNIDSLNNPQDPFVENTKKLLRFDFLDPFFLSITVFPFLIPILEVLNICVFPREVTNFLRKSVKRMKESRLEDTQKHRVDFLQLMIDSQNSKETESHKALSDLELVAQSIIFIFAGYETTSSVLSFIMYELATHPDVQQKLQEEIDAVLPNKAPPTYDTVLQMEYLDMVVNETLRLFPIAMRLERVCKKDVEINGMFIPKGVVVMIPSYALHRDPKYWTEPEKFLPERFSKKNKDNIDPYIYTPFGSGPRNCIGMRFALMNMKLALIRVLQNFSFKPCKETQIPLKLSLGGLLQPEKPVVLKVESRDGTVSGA

Cytochrome P450 2C19 = Cytochrome P450 2C19 (Homo sapiens, UniProt P33261); test: Inhibition of recombinant CYP2C19 (unknown origin) by LC/MS/MS analysis; type: ADME; method in brief: as §2
Sequence of Cytochrome P450 2C19 (P33261 whole entry): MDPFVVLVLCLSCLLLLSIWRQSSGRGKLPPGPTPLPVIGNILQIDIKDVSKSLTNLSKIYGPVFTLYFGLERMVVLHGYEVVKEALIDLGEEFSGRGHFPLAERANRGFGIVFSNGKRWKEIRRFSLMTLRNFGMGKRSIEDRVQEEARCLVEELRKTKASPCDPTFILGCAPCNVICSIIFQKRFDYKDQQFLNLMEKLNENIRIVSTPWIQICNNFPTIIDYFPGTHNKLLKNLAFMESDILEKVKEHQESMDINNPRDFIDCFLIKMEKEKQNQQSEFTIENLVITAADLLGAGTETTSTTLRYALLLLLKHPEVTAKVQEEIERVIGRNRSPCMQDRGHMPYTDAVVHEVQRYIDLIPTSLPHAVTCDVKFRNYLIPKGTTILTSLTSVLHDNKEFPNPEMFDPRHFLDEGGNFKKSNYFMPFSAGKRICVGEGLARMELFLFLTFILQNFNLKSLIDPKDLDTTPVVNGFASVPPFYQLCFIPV

[3] = Half life in mouse liver microsomes; type: ADME; method in brief: as §1
Cytochrome P450 1A2 = biological target: T1, Cytochrome P450 1A2 (Homo sapiens, UniProt P05177); test: Inhibition of recombinant CYP1A2 (unknown origin) by LC/MS/MS analysis; type: ADME; method in brief: as §2
T1 sequence (P05177 whole entry): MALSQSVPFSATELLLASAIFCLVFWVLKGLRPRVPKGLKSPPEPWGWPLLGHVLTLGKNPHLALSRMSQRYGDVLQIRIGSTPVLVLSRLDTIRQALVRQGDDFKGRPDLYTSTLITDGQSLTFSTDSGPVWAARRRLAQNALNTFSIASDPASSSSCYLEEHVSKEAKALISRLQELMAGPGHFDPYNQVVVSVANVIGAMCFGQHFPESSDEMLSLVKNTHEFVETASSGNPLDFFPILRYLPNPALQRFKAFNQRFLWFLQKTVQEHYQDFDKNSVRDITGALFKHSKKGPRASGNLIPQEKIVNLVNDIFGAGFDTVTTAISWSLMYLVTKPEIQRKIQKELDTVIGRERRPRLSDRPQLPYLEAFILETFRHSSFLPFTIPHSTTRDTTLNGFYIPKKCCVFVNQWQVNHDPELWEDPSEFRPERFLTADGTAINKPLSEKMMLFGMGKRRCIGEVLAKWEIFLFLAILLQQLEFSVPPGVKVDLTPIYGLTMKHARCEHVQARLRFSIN

[4] = test system: Mycobacterium tuberculosis; test: Antimycobacterial activity against Mycobacterium tuberculosis H37Rv in macrophages; type: functional
Method in brief: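 M. tuberculosis H37Rv replicating inside macrophages; intracellular MIC80 determined, i.e. concentration inhibiting 80% of growth.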

Cytochrome P450 2D6 = Cytochrome P450 2D6 (Homo sapiens, UniProt P10635); test: Inhibition of recombinant CYP2D6 (unknown origin) by LC/MS/MS analysis; type: ADME; method in brief: as §2
Sequence of Cytochrome P450 2D6 (P10635 whole entry): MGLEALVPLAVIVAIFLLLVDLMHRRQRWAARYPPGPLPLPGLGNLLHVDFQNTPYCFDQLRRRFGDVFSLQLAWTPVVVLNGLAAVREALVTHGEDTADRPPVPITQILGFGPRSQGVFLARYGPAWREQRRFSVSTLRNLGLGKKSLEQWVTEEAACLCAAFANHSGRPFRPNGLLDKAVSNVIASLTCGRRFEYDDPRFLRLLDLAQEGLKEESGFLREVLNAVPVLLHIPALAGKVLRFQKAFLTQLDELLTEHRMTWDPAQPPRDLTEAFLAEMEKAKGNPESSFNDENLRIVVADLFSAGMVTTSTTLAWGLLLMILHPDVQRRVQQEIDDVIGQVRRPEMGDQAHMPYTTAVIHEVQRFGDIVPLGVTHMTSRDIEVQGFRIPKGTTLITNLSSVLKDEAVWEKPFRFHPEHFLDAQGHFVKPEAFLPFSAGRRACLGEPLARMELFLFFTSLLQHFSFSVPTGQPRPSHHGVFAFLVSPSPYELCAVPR

[5] = Solubility of the compound in phosphate buffer at pH 7.4; type: physicochemical
[6] = test system: Mycobacterium tuberculosis; test: Antimycobacterial activity against Mycobacterium tuberculosis H37Rv in liquid broth culture medium; type: functional
Method in brief: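 M. tuberculosis H37Rv replicating in liquid broth culture medium; MIC80 determined, i.e. concentration inhibiting 80% of growth.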

Row | SMILES | half-life [1] [min] | solubility [2] [µg/mL] | IC50 (Cytochrome P450 2C9) [µM] | IC50 (Cytochrome P450 3A4) [µM] | IC50 (Cytochrome P450 2C19) [µM] | half-life [3] [min] | IC50 (Cytochrome P450 1A2) [µM] | MIC80 [4] [µM] | IC50 (Cytochrome P450 2D6) [µM] | solubility [5] [µg/mL] | MIC80 [6] [µM]
1 | CCc1nc2ccc(Cl)cn2c1C(=O)NCc1ccc(N2CCN(c3ccc(F)cc3)CC2)cc1 | > 120 | 38.5 (≈ 78.3 µM) | 1.33 | 0.49 | 1.32 | 33.3 | > 40 | 0.0003 (≈ 0.148 ng/mL) | > 40 | 1.31 (≈ 2.66 µM) | < 0.0005
2 | CCc1nc2ccc(Cl)cn2c1C(=O)NCc1ccc(N2CCC(c3ccc(Cl)cc3)CC2)cc1 | 57.9 | 39.7 (≈ 78.3 µM) | 0.26 | > 40 | 6.77 | 116 | > 40 | 0.0013 (≈ 0.66 ng/mL) | > 40 | 2.59 (≈ 5.1 µM) | 0.0041 (≈ 2.08 ng/mL)
3 | CCc1nc2cc(Cl)ccn2c1C(=O)NCc1ccc(N2CCN(C)CC2)cc1 | 117 |  |  |  |  | 12.1 |  | 0.36 (≈ 148 ng/mL) |  |  | 4.39 (≈ 1810 ng/mL)
4 | CCc1nc2ccccn2c1C(=O)NCc1ccc(-c2ccccc2)cc1 | 27.1 |  |  |  |  |  |  | 0.097 (≈ 34.5 ng/mL) |  |  | 0.063 (≈ 22.4 ng/mL)
5 | CCc1nc2ccc(Cl)cn2c1C(=O)NCc1ccc(-c2ccc(Cl)cc2)cc1 | 83 | 1.42 (≈ 3.35 µM) |  |  |  | > 60 |  | 0.00045 (≈ 0.191 ng/mL) |  | 1.97 (≈ 4.64 µM) | 0.0009 (≈ 0.382 ng/mL)
6 | CCc1nc2ccc(Cl)cn2c1C(=O)NCc1ccc(N2CCC(c3ccc(F)cc3)CC2)cc1 | 62.6 | 38.5 (≈ 78.5 µM) | > 40 | > 40 | > 40 | 20.3 | > 40 | 0.00036 (≈ 0.177 ng/mL) | > 40 | 3.99 (≈ 8.13 µM) | < 0.0005
7 | CCc1nc2cc(Cl)ccn2c1C(=O)NCc1ccc(N2CCN(C(C)C)CC2)cc1 | > 120 |  |  |  |  | 8.9 |  | 0.14 (≈ 61.6 ng/mL) |  |  | 3 (≈ 1320 ng/mL)
8 | CCc1nc2cc(Cl)ccn2c1C(=O)NCc1ccc(N2CCCCC2)cc1 | 13.2 |  |  |  |  | 2.3 |  | 0.0082 (≈ 3.25 ng/mL) |  |  | 0.016 (≈ 6.35 ng/mL)
9 | CCc1nc2cc(Cl)ccn2c1C(=O)NCc1ccc(-c2ccc[nH]2)cc1 | > 120 |  |  |  |  | 10.8 |  | 0.14 (≈ 53 ng/mL) |  |  | 2 (≈ 758 ng/mL)
10 | CCc1nc2cc(Cl)ccn2c1C(=O)NCc1ccc(-c2ccc(Cl)cc2)cc1 | > 120 |  |  |  |  | > 60 |  | 0.00101 (≈ 0.429 ng/mL) |  |  | 0.0013 (≈ 0.552 ng/mL)
11 | CCc1nc2cc(Cl)ccn2c1C(=O)NCc1ccc(-n2cc3c(c2)CCCC3)cc1 | 27.3 |  |  |  |  | 62.3 |  | 0.00374 (≈ 1.62 ng/mL) |  |  | 0.034 (≈ 14.7 ng/mL)
12 | CC(C)c1nc2ccccn2c1C(=O)NCc1ccc(-c2ccccc2)cc1 | 31.6 |  |  |  |  |  |  | 3.13 (≈ 1160 ng/mL) |  |  | 3.13 (≈ 1160 ng/mL)
13 | CCc1nc2cc(Cl)ccn2c1C(=O)NCc1ccc(N2CCC(C(F)(F)F)CC2)cc1 | 6.5 |  |  |  |  | 5.1 |  | 0.00047 (≈ 0.219 ng/mL) |  |  | 0.0008 (≈ 0.372 ng/mL)
14 | CCc1nc2ccc(Cl)cn2c1C(=O)NCc1ccc(-c2ccccc2Cl)cc1 | 38.9 |  |  |  |  | 13.1 |  | 0.0093 (≈ 3.95 ng/mL) |  |  | 0.043 (≈ 18.2 ng/mL)
15 | CCc1nc2ccc(Cl)cn2c1C(=O)N(C)Cc1ccc(-c2ccccc2)cc1 |  |  |  |  |  |  |  | 0.97 (≈ 392 ng/mL) |  |  | 8.69 (≈ 3510 ng/mL)
16 | Cc1nc2ccccn2c1C(=O)NCc1ccc(-c2ccccc2)cc1 |  |  |  |  |  |  |  | 0.02 (≈ 6.83 ng/mL) |  |  | 0.25 (≈ 85.4 ng/mL)
17 | CCc1nc2ccc(Cl)cn2c1CNCc1ccc(-c2ccccc2)cc1 |  |  |  |  |  |  |  | 0.2 (≈ 75.2 ng/mL) |  |  | 0.81 (≈ 304 ng/mL)
18 | CCc1nc2cc(Cl)ccn2c1C(=O)NCc1ccc(N2CCN(c3ccc(OC(F)(F)F)cc3)CC2)cc1 | > 120 |  | 0.17 | > 40 | > 40 | > 60 | > 40 | 0.00011 (≈ 0.0614 ng/mL) | > 40 |  | 0.0018 (≈ 1 ng/mL)
19 | CCc1nc2cc(Cl)ccn2c1C(=O)NCc1ccc(-c2ccc(C)cc2)cc1 | 25.4 |  |  |  |  | 23.1 |  | 0.00135 (≈ 0.545 ng/mL) |  |  | < 0.0005
